The test system of series [1] is Mus musculus. The series is described as follows: In vivo antitumor efficacy after peroral dose of 25 mg/kg in mice expressed as duration for which compound was present above IC50. Format: ADME, organism-based. Also noted: dose 25 mg/kg, route oral. Particulars: po. Summed up: (§1)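 Serum pharmacokinetics in nude mice or cynomolgus monkeys after oral (po) or iv dosing. Compounds were given as hydrochloride salts in 20% HPβCD unless otherwise noted. Other formulations were the hydrochloride salt in saline, the micronized free base in 20% HPβCD or corn oil (po) with saline for iv, or the hydrochloride salt in 0.4% methyl cellulose (po).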

Series [2] can be described thus: In vivo antitumor efficacy in cynomolgus monkeys by injecting a dose of 10 mg/kg, as HCl salt in saline solution, perorally and the total drug exposure was determined (0-8 hr). The settings on record: cynomolgus monkey, po. The arrangement: time < 8 hr, dose 10 mg/kg, route oral. The series is classed as ADME, organism-based, Macaca fascicularis. Summed up: as §1

Series [3] is described as follows: In vivo antitumor efficacy in nude mice 0-24 hr after intravenous dose of 25 mg/kg expressed as Area under the curve. Format: ADME, organism-based. The settings on record: mouse. The arrangement: time < 24 hr, dose 25 mg/kg, route intravenous. The gist of the method:
as §1

Series [4] is described as follows: In vivo antitumor efficacy in nude mice by injecting a dose of 25 mg/kg iv and serum half-life was determined. Format: ADME, organism-based. The arrangement: dose 25 mg/kg, route intravenous. The settings on record: mouse. Summed up:
as §1

A short description of series [5]: In vivo antitumor efficacy expressed as maximum plasma concentration 0.4 hr after a peroral dose of 25 mg/kg in cynomolgus monkeys. Format: ADME, organism-based, Macaca fascicularis. Also noted: dose 25 mg/kg, route oral. Particulars: cynomolgus monkey, po. Summed up:
as §1

Series [6] addresses geranylgeranyltransferase type-I (Rattus norvegicus, UniProt P53610+Q04631). The series can be described thus: Inhibition of rat Geranylgeranyl transferase (GGPT). Format: protein-complex assay.
Series [7] is described as follows: (§2) Maximal plasma concentration in nude mice after 25 mg/kg oral dose. Also noted: dose 25 mg/kg, route oral. Format: ADME, organism-based. Particulars: mouse. The gist of the method:
as §1

Series [8] can be described thus: (§3) In vivo antitumor efficacy in nude mice 0-24 hr after peroral dose of 25 mg/kg expressed as Area under the curve. The series is classed as ADME, organism-based. The arrangement: time < 24 hr, dose 25 mg/kg, route oral. The settings on record: nude, mouse, po. Summed up:
as §1

The nature of series [9]: Oral bioavailability in mouse (nude) (dose of 25 mg/kg). Format: ADME, organism-based. The settings on record: in vivo. The gist of the method:
as §1

Series [10] has as its system Cynomolgus monkey. The series can be described thus: In vivo antitumor efficacy after peroral dose of 10 mg/kg in cynomolgus monkeys expressed as duration for which compound was present above IC50. The series is classed as ADME, organism-based, Macaca fascicularis. Also noted: dose 10 mg/kg, route oral. The settings on record: po. Summed up: as §1
A short description of series [11]: Oral bioavailability in nude mice. The series is classed as ADME, organism-based. Particulars: mouse, in vivo, read-out: Bioavailabiility.
Series [12] in a line: In vivo antitumor efficacy in nude mice by injecting a dose of 25 mg/kg, micronized free base in 20% HPbetaCD, iv and the serum half-life was determined. The settings on record: mouse. The arrangement: dose 25 mg/kg, route intravenous. Format: ADME, organism-based.
Series [13] can be described thus: In vivo antitumor efficacy in cynomolgus monkeys by injecting a dose of 10 mg/kg, as HCl salt in saline solution, perorally and the maximum drug concentration was determined. The arrangement: dose 10 mg/kg, route oral. Format: ADME, organism-based, Macaca fascicularis. Particulars: cynomolgus monkey, po. The gist of the method: (§4)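 Cynomolgus monkeys; hydrochloride salt in saline iv, or compound given po (as hydrochloride, as micronized free base in corn oil, or as hydrochloride in 0.4% methyl cellulose, depending on compound).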

For series [14], the system named is Cynomolgus monkey. The series is described as follows: In vivo antitumor efficacy in cynomolgus monkeys by injecting a dose of 10 mg/kg, as HCl salt in saline solution, perorally and the duration of action was reported. The series is classed as ADME, organism-based, Macaca fascicularis. The arrangement: dose 10 mg/kg, route oral. The settings on record: po. Summed up:
as §4

Series [15] is described as follows: In vivo antitumor efficacy in cynomolgus monkeys by injecting a dose of 5 mg/kg, as HCl salt in saline solution, perorally and the total drug exposure was determined (0-8 hr). The series is classed as ADME, organism-based, Macaca fascicularis. The settings on record: cynomolgus monkey, po. The arrangement: time < 8 hr, dose 5 mg/kg, route oral. Summed up:
as §4

Series [16] is described as follows: In vivo antitumor efficacy in cynomolgus monkeys by injecting a dose of 5 mg/kg, as HCl salt in saline solution, perorally and the maximum drug concentration was determined. The settings on record: cynomolgus monkey, po. The series is classed as ADME, organism-based, Macaca fascicularis. The arrangement: dose 5 mg/kg, route oral. The gist of the method:
as §4

Series [17] is described as follows: In vivo antitumor efficacy in cynomolgus monkeys by injecting a dose of 5 mg/kg, as HCl salt in saline solution, iv and the serum half-life was determined. The series is classed as ADME, organism-based, Macaca fascicularis. The arrangement: dose 5 mg/kg, route intravenous. The settings on record: cynomolgus monkey. Summed up:
as §4

Series [18] in a line: In vivo antitumor efficacy in nude mice by injecting a dose of 25 mg/kg, micronized free base in 20% HPbetaCD, perorally and the total drug exposure was determined (0-24hr). Also noted: time < 24 hr, dose 25 mg/kg, route oral. Particulars: mouse, po. The series is classed as ADME, organism-based.
Series [19] in a line: In vivo antitumor efficacy in nude mice by injecting a dose of 25 mg/kg, as HCl salt in saline solution, iv and the serum half-life was determined. Format: ADME, organism-based. The arrangement: dose 25 mg/kg, route intravenous. The settings on record: mouse.
A short description of series [20]: In vivo antitumor efficacy in nude mice by injecting a dose of 25 mg/kg, micronized free base in 20% HPbetaCD, iv and the total drug exposure was determined. (0-24hr). The settings on record: mouse. The arrangement: time < 24 hr, dose 25 mg/kg, route intravenous. Format: ADME, organism-based.
The nature of series [21]: Bioavailability in cynomolgus monkey (dose 5 mg/kg i.v.). Format: ADME, organism-based, Macaca fascicularis. Particulars: in vivo, iv. Summed up:
as §1

Series [22] is described as follows: In vivo antitumor efficacy in nude mice by injecting a dose of 25 mg/kg, as HCl salt in saline solution, iv and the total drug exposure was determined. (0-24hr). The series is classed as ADME, organism-based. Also noted: time < 24 hr, dose 25 mg/kg, route intravenous. The settings on record: mouse.
The subject of series [23] is Mus musculus. The series is described as follows: In vivo antitumor efficacy in nude mice by injecting a dose of 25 mg/kg, as HCl salt in saline solution, perorally and the duration of action was reported. Format: ADME, organism-based. Also noted: dose 25 mg/kg, route oral. The settings on record: po.
Series [24] in a line: In vivo antitumor efficacy in cynomolgus monkeys by injecting a dose of 5 mg/kg, as HCl salt in saline solution, intravenously and the total drug exposure was determined (0-8 hr). The series is classed as ADME, organism-based, Macaca fascicularis. Also noted: time < 8 hr, dose 5 mg/kg, route intravenous. Particulars: cynomolgus monkey, iv. The gist of the method:
as §4

Series [25] is described as follows: as §2. Format: ADME, organism-based. The arrangement: dose 25 mg/kg, route oral. The settings on record: mouse. This is another data set of the same source.
The nature of series [26]: Oral bioavailability in mouse (nude) (dose 25 mg/kg i.v.). The series is classed as ADME, organism-based. The settings on record: in vivo.
A short description of series [27]: as §2. The series is classed as ADME, organism-based. Also noted: dose 25 mg/kg, route oral. The settings on record: mouse. The source holds these as a separate data set.
Series [28] is described as follows: In vivo antitumor efficacy in nude mice by injecting a dose of 25 mg/kg, as HCl salt in saline solution, perorally and the total drug exposure was determined (0-24hr). Format: ADME, organism-based. The arrangement: time < 24 hr, dose 25 mg/kg, route oral. The settings on record: mouse, po.
Series [29] can be described thus: In vivo antitumor efficacy expressed as maximum plasma concentration after a peroral dose of 10 mg/kg in cynomolgus monkeys. Particulars: cynomolgus monkey, po. Format: ADME, organism-based, Macaca fascicularis. Also noted: dose 10 mg/kg, route oral. Summed up: as §1
Series [30] is described as follows: In vivo antitumor efficacy in cynomolgus monkeys 0-8 hours after peroral dose of 25 mg/kg expressed as Area under the curve. The settings on record: cynomolgus monkey, po. The series is classed as ADME, organism-based, Macaca fascicularis. The arrangement: time < 8 hr, dose 25 mg/kg, route oral. Summed up: as §1
Series [31] deals with Mus musculus. Described as §3. Particulars: po, 24 h. Format: ADME, organism-based. Also noted: time < 24 hr, dose 25 mg/kg, route oral. Summed up: as §1
The test system of series [32] is Cynomolgus monkey. The series is described as follows: In vivo antitumor efficacy after peroral dose of 25 mg/kg in cynomolgus monkeys expressed as duration for which compound was present above IC50. The series is classed as ADME, organism-based, Macaca fascicularis. Also noted: dose 25 mg/kg, route oral. Particulars: po. The gist of the method: as §1

Usually AUC stands for the area under the concentration-time curve, a measure of exposure. The term half-life denotes how long it takes for the measured level to halve. A word on the Cmax: it is the maximum level reached in the sampled fluid or tissue. A word on the IC50: it is the concentration that inhibits the measured activity by half.

As for `O=C(Cc1cc[n+]([O-])cc1)N1CCN([C@@H]2c3ccc(Cl)cc3CCc3cc(Br)cnc32)CC1`, the “Time above IC50” value in series [1] is 7 h; in series [10], 12 h. For the same compound, the AUC at 8 h in series [2] was 9.1 µg·h/mL. The AUC at 24 h in series [3] came out at 27.1 µg·h/mL; in [8], 31.9 µg·h/mL. The half-life in series [4] is 1.18 h. The results for the peak concentration (Cmax) in series [5] and in series [7] were 1.8 µM and 25 µM, respectively. In [6], this compound showed an IC50 above 38 µM. The compound also gave a bioavailability in series [9] of 100%.

For the compound `NC(=O)N1CCC(CC(=O)N2CCN(C3c4ccc(Cl)cc4CCc4cc(Br)cnc43)CC2)CC1` (stereo not given), the results for the bioavailability in [11], in series [21] and in [26] were 96.6%, 35% and 100%, respectively. In addition, the half-life was 1.5 h in series [12], 2.4 h in series [17] and 1.2 h in series [19]. Also, the Cmax in series [13] is 2 µM; in series [16], 0.5 µM; in series [25] it was 71.1 µM; in [27], 38.8 µM. Moreover, the results for the “Time above IC50” value in series [14] and in series [23] were 24 h and 8 h, respectively. For the same compound, the AUC at 8 h stood at 4.27 µg·h/mL in series [15], 12.7 µg·h/mL in [2] and 12.3 µg·h/mL in [24]. In addition, the AUC at 24 h in series [18] was determined as 55.2 µg·h/mL; in series [20], 57.2 µg·h/mL; in [22], 33.9 µg·h/mL; in [28] it was 70.8 µg·h/mL. In addition, the IC50 in [6] is above 35 µM.

As for `O=C(Cc1cc[n+]([O-])cc1)N1CCN([C@H]2c3ccc(Cl)cc3CCc3cc(Br)cnc32)CC1`, the “Time above IC50” value in series [1] came to 7 h; in series [32], 24 h. Moreover, the figures for the Cmax in series [29] and in series [7] were 8 µM and 24.6 µM, respectively. Moreover, in series [4], the half-life is 1.9 h. In addition, in [30], the AUC at 8 h came out at 58.1 µg·h/mL. The same compound had an IC50 in series [6] above 76 µM. For the same compound, the AUC in [31] amounted to 35.3 µg·h/mL. This compound also returned an AUC at 24 h in series [8] of 26.1 µg·h/mL. The compound also showed a bioavailability in series [9] of 100%.

Values taken from ChEMBL document CHEMBL1131493, “Inhibitors of farnesyl protein transferase. 4-Amido, 4-carbamoyl, and 4-carboxamido derivatives of 1-(8-chloro-6,11-dihydro-5H-benzo[5,6]- cyclohepta[1,2-b]pyridin-11-yl)piperazine and 1-(3-bromo-8-chloro-6,11- dihydro-5H-benzo[5,6]cyclohepta[1,2-b]pyridin-11-yl)piperazine” (J Med Chem, 1998).
